Assay results reported in ChEMBL document CHEMBL1156597, “Structure-activity relationship of kahalalide F synthetic analogues” (J Med Chem, 2008).

Assays:
[1] = system: LoVo; experiment: Cytotoxicity against human doxorubicin resistant LoVo cells after 48 hrs by SRB assay; format: functional; conditions: for CC50: read-out: LC50 (the source's name)
Outline: (§1)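 Cells grown in RPMI 1640 with 10% FBS and penicillin/streptomycin at 37 °C and 5% CO₂, trypsinized, then seeded at 5 × 10³/well. After 18 h drug-free attachment, samples in DMSO/EtOH/PBS (0.5:0.5:99) were added for 48 h continuous exposure. Cells were fixed with cold TCA (1 h, 4 °C) and stained with SRB (10 min). Tris-solubilized stain read at 490 nm. Triplicate wells, mean ± SD; GI₅₀ derived.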

[2] = system: SK-BR-3; experiment: Cytotoxicity against human SKBR3 cells after 48 hrs by SRB assay; format: functional; conditions: SK-BR-3, 48 h; for CC50: read-out: LC50 (the source's name); outline: as §1
[3] = system: LNCaP; experiment: Cytotoxicity against human LNcaP cells after 48 hrs by SRB assay; format: functional; conditions: for CC50: read-out: LC50 (the source's name); outline: as §1
[4] = Cytotoxicity against human IGROV cells after 48 hrs by SRB assay; format: functional; conditions: for CC50: read-out: LC50 (the source's name); outline: as §1
[5] = system: SK-MEL-28; experiment: Cytotoxicity against human SK-MEL-28 cells after 48 hrs by SRB assay; format: functional, cell-based; conditions: Homo sapiens, SK-MEL-28, 48 h; for CC50: read-out: LC50 (the source's name); outline: as §1
[6] = system: HeLa; experiment: Cytotoxicity against human HeLa cells after 48 hrs by SRB assay; format: functional; conditions: for CC50: read-out: LC50 (the source's name); outline: as §1
[7] = system: K562; experiment: Cytotoxicity against human K562 cells after 48 hrs by SRB assay; format: functional; conditions: K562, 48 h; for CC50: read-out: LC50 (the source's name); outline: as §1
[8] = Cytotoxicity against human IGROV-ET cells after 48 hrs by SRB assay; format: functional; conditions: for CC50: read-out: LC50 (the source's name); outline: as §1
[9] = system: A549; experiment: Cytotoxicity against human A549 cells after 48 hrs by SRB assay; format: functional, cell-based; conditions: Homo sapiens, A549, 48 h; outline: as §1
[10] = system: DU-145; experiment: Cytotoxicity against human DU145 cells after 48 hrs by SRB assay; format: functional, cell-based; conditions: Homo sapiens, DU-145, 48 h; for CC50: read-out: LC50 (the source's name); outline: as §1
[11] = Cytotoxicity against human HeLa-APL cells after 48 hrs by SRB assay; format: functional; outline: as §1
[12] = system: LoVo; experiment: Cytotoxicity against human LoVo cells after 48 hrs by SRB assay; format: functional; conditions: for CC50: read-out: LC50 (the source's name)
[13] = system: HT-29; experiment: Cytotoxicity against human HT29 cells after 48 hrs by SRB assay; format: functional, cell-based; conditions: Homo sapiens, HT-29, 48 h; for CC50: read-out: LC50 (the source's name); outline: as §1
[14] = system: PANC-1; experiment: Cytotoxicity against human PANC1 cells after 48 hrs by SRB assay; format: functional; conditions: PANC-1, 48 h; for CC50: read-out: LC50 (the source's name); outline: as §1

C/C=C1\NC(=O)[C@H](Cc2ccccc2)NC(=O)[C@@H](C(C)C)NC(=O)[C@@H]([C@H](C)CC)NC(=O)[C@H](NC(=O)[C@H](NC(=O)[C@H](CCCN)NC(=O)[C@H]2CCCN2C(=O)[C@H](NC(=O)[C@@H](NC(=O)[C@@H](NC(=O)[C@H](NC(=O)CCCC(C)C)C(C)C)C(C)C)C(C)C)C(C)C)[C@H](C)CC)[C@H](C)OC(=O)[C@H](C(C)C)NC1=O
CC50 [1]: 28 nM
TGI [2]: 153 nM
GI50 ([2]; read-out: GI50): 166 nM
CC50 [2]: 75.8 nM
GI50 [3]: 334 nM
TGI [3]: 530 nM
CC50 [3]: 733 nM
GI50 [4]: 118 nM
GI50 ([4]; read-out: GI50): 183 nM
CC50 [4]: 55.9 nM
TGI [5]: 178 nM
GI50 ([5]; read-out: GI50): 209 nM
CC50 [5]: 151 nM
GI50 [6]: 134 nM
TGI [6]: 124 nM
CC50 [6]: 116 nM
GI50 [7]: 718 nM
TGI [7]: 899 nM
CC50 [7]: 1100 nM
GI50 [8]: 248 nM
GI50 ([8]; read-out: GI50): 257 nM
CC50 [8]: 64.8 nM
GI50 [9]: 445 nM
LC50 [9]: 640 nM
GI50 ([9]; read-out: GI50): 258 nM
GI50 [10]: 149 nM
GI50 ([10]; read-out: GI50): 175 nM
CC50 [10]: 127 nM
GI50 [11]: 324 nM
LC50 (concentration giving 50% net cell kill) [11]: 730 nM
TGI [11]: 467 nM
GI50 [12]: 276 nM
TGI [12]: 270 nM
CC50 [12]: 264 nM
GI50 [13]: 300 nM
TGI [13]: 311 nM
CC50 [13]: 322 nM
GI50 [14]: 1120 nM
TGI [14]: 1260 nM
CC50 [14]: 1420 nM

C/C=C1\NC(=O)[C@H](Cc2ccccc2)NC(=O)[C@@H](C(C)C)NC(=O)[C@@H]([C@H](C)CC)NC(=O)[C@H](NC(=O)[C@H](NC(=O)[C@H](CCCN)NC(=O)[C@H]2CCCN2C(=O)[C@H](NC(=O)[C@@H](NC(=O)[C@@H](NC(=O)[C@H](NC(=O)CCCCCC)C(C)C)[C@@H](C)O)C(C)C)C(C)C)[C@H](C)CC)[C@H](C)OC(=O)[C@H](C(C)C)NC1=O
GI50 [1]: 264 nM
TGI [1]: 244 nM
CC50 [1]: 175 nM
GI50 [2]: 36.3 nM
GI50 ([2]; read-out: GI50): 227 nM
CC50 [2]: 363 nM
GI50 [3]: 1090 nM
TGI [3]: 863 nM
CC50 [3]: 861 nM
GI50 [4]: 404 nM
GI50 ([4]; read-out: GI50): 354 nM
CC50 [4]: 421 nM
GI50 [5]: 915 nM
GI50 ([5]; read-out: GI50): 808 nM
CC50 [5]: 991 nM
GI50 [6]: 965 nM
TGI [6]: 882 nM
CC50 [6]: 806 nM
GI50 [7]: 2740 nM
TGI [7]: 2970 nM
CC50 [7]: 1990 nM
GI50 [8]: 304 nM
GI50 ([8]; read-out: GI50): 289 nM
CC50 [8]: 394 nM
LC50 [9]: 1150 nM
TGI [9]: 1160 nM
GI50 ([9]; read-out: GI50): 1180 nM
GI50 [10]: 880 nM
GI50 ([10]; read-out: GI50): 848 nM
CC50 [10]: 895 nM
GI50 [11]: 781 nM
LC50 (concentration giving 50% net cell kill) [11]: 864 nM
TGI [11]: 822 nM
GI50 [12]: 320 nM
TGI [12]: 324 nM
CC50 [12]: 326 nM
GI50 [13]: 499 nM
TGI [13]: 583 nM
CC50 [13]: 1070 nM
GI50 [14]: 2360 nM
TGI [14]: 3780 nM
CC50 [14]: 2720 nM
